pIC50: −log10 of the molar value.
Assays:
Chymase = target: T1, Chymase (Homo sapiens, UniProt P23946); test: Inhibition of recombinant human chymase using bis(succinoyl-L-alanyl-L-prolyl-L-phenylalanylamide) as substrate after 1 hr by fluorescence assay
T1 sequence (P23946 whole entry): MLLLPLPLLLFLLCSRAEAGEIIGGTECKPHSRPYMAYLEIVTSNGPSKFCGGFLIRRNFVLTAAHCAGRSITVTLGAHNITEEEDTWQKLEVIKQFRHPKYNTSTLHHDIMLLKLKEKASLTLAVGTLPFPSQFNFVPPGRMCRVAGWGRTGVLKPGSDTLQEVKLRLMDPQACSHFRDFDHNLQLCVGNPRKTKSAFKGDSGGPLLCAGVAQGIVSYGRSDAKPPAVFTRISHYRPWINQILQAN

Cathepsin G = target: T2, Cathepsin G (Homo sapiens, UniProt P08311); test: Inhibition of human cathepsin G using bis(succinoyl-L-alanyl-L-prolyl-L-phenylalanylamide) as substrate after 1 hr by fluorescence assay
T2 sequence (P08311 whole entry): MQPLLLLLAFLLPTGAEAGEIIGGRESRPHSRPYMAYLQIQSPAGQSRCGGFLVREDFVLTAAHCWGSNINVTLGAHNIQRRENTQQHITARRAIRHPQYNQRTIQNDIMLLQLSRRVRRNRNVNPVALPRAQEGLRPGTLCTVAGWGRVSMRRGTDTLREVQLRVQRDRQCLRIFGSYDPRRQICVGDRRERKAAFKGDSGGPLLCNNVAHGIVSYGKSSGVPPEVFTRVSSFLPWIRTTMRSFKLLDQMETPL

Homo sapiens = species: Homo sapiens; test: Selectivity ratio of IC50 for human cathepsin G to IC50 for recombinant human chymase
How it was run: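 Both IC50s from the same fluorogenic rhodamine 110 bis(Suc-Ala-Ala-Pro-Phe-amide) assay, 1 h at 28 °C/80% humidity, ex 485 / em 530 nm, with 0.01% CHAPS, 100 μM TCEP and 1% DMSO. Chymase: 500 pM recombinant human enzyme, 100 nM substrate, 20 mM Tris-HCl pH 8.0, 50 mM NaCl. Cathepsin G: 4 nM enzyme, 300 nM substrate, PBS plus 10 mM HEPES pH 7.4.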

Liver microsomes = test: Metabolic stability in human liver microsomes assessed as GSH adduct formation incubated for 3 min prior to NADPH addition measured after 2 hrs by mass spectrometric analysis

pIC50 (Chymase) | pIC50 (Cathepsin G) | Compound | further results
< 3.00 |  | O=C1Cc2cc(Cl)ccc2N1 | 
< 3.00 |  | CN1C(=O)Cc2ccc(Cl)cc21 | 
 | 5.42 | O=C(O)CCCSc1nc2ccccc2n1Cc1cc(Cl)cc2c1CC(=O)N2 | 
 | 7.28 | Cc1cccc2scc(Cn3c(SCCCC(=O)O)nc4ccccc43)c12 | Ratio IC50 (Homo sapiens): 10
 | < 5.00 | O=C(O)CCn1c(=O)n(Cc2cc(Cl)cc3c2CC(=O)N3)c2ccccc21 | 
 | 5.85 | Cc1cccc2scc(Cn3c(=O)n(CCCC(=O)O)c4ccccc43)c12 | 
 | < 5.00 | CCCC(Cn1c(=O)n(Cc2cc(Br)cc3c2CC(=O)N3)c2ccccc21)C(=O)O (stereo not given) | 
 | < 5.00 | O=C(O)CCn1c(=O)n(Cc2cc(Br)cc3c2CC(=O)N3)c2ccccc21 | 
< 3.00 |  | O=C1Cc2cccc(Cl)c2N1 | 
 | < 5.00 | CCCC(Cn1c(=O)n(Cc2cc(Br)cc3[nH]c(=O)sc23)c2ccccc21)C(=O)O (stereo not given) | 
< 3.00 |  | O=C1NCc2ccc(Cl)cc21 | 
 | 5.27 | CCCC(CC(=O)O)n1c(=O)n(Cc2cc(Br)cc3c2CC(=O)N3)c2ccccc21 (stereo not given) | 
3.24 |  | O=C1Cc2ccc(Br)cc2N1 | 
 | < 5.00 | CCCC(CC(=O)O)n1c(=O)n(Cc2cccc3c2CC(=O)N3)c2ccccc21 (stereo not given) | 
< 3.00 |  | O=C1Cc2ccccc2N1 [OXINDOLE] | 
 | < 3.00 | O=C1Cc2ccc(Cl)cc2N1 | 
 | < 5.00 | CCCC(CC(=O)O)n1c(=O)n(Cc2cc(Cl)cc3c2CC(=O)N3)c2ccccc21 (stereo not given) | Stability (Liver microsomes): Stable
< 3.00 |  | O=C1Cc2c(Cl)cccc2N1 | 

Source: ChEMBL document CHEMBL2380206, “Discovery of potent, selective chymase inhibitors via fragment linking strategies” (J Med Chem, 2013)
